Assays:
[1] = tested on: HCD-57 cells expressing FLT3-D835H; test: XTT cell viability assay, transformed HCD-57; type: cell-based, murine; details: 48 hours
[2] = tested on: FLT3 signaling in FLT3-ITD-transformed HCD-57 cells; test: Cell signaling western blot; type: cell-based, murine; details: 3 hours
In short: (§1)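 EPO-independent retrovirally transformed HCD-57 cells were treated with the indicated inhibitor concentrations for 3 h. They were lysed in whole-cell buffer (25 mM β-glycerophosphate pH 7.3, EDTA/EGTA, 1% Triton X-100, 0.1 M NaCl, 1 mM vanadate, protease inhibitors) and cleared at 13 000×g. Equal total protein was run on SDS gels and immunoblotted for pFLT3 (pY591), pERK1/2 (pT202/pY204), pAKT (pS473), total FLT3/ERK/AKT and GAPDH.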

[3] = tested on: FLT3-D835Y-transformed HCD-57 cells; test: Cell cycle analysis, propidium iodide; type: cell-based, murine; details: 100 and 500 nM, 24 hours
[4] = tested on: FLT3-ITD-transformed HCD-57 cells; test: Cell cycle analysis, propidium iodide; type: cell-based, murine; details: 100 and 500 nM, 24 hours
[5] = tested on: FLT3-D835Y-transformed HCD-57 cells; test: Apoptosis assay, annexin V and propidium iodide; type: cell-based, murine; details: 100 and 500 nM, 24 hours
[6] = tested on: HCD-57 cells expressing FLT3-ITD; test: XTT cell viability assay, transformed HCD-57; type: cell-based, murine; details: 48 hours
[7] = tested on: HCD-57 cells expressing FLT3-D835Y; test: XTT cell viability assay, transformed HCD-57; type: cell-based, murine; details: 48 hours
[8] = tested on: HCD-57 cells transformed with JAK2V617F; details: XTT, 48 hours
[9] = tested on: parent HCD-57 cells; test: XTT cell viability assay, parent HCD-57; type: cell-based, murine; details: 48 hours, with EPO
[10] = tested on: FLT3-ITD-transformed HCD-57 cells; test: Apoptosis assay, annexin V and propidium iodide; type: cell-based, murine; details: 100 and 500 nM, 24 hours
[11] = tested on: parent HCD-57 cells; test: Apoptosis assay, annexin V and propidium iodide; type: cell-based, murine; details: 100 and 500 nM, 24 hours, cultured with EPO
[12] = tested on: FLT3 signaling in FLT3-D835Y-transformed HCD-57 cells; test: Cell signaling western blot; type: cell-based, murine; details: 3 hours
In short: as §1

CNC(=O)c1cc(Oc2ccc(NC(=O)Nc3ccc(Cl)c(C(F)(F)F)c3)cc2)ccn1 [sorafenib]
effect on cell growth/viability [1]: far less active | phosphorylation of FLT3, ERK and Akt [2]: strong inhibitory effect | cell cycle distribution (G1, S+G2) [3]: exhibited such an effect only on the FLT3-ITD cells | cell cycle distribution (G1, S+G2) [4]: exhibited such an effect only on the FLT3-ITD cells | percentage of apoptotic and necrotic cells [5]: no effect | effect on cell growth/viability [6]: strongly inhibited | effect on cell growth/viability [7]: far less active | effect on cell viability [8]: far less active | effect on cell viability [9]: far less active | percentage of apoptotic and necrotic cells [10]: potent to induce apoptosis and necrosis | apoptosis [11]: neither JI6 nor sorafenib displayed significant effects | phosphorylation of FLT3, ERK and Akt [12]: much less effective
